# Compounds with a hit are over-represented: about 1.1% of the library has one in this group of screens.
# proCasp7 act: procaspase-7 activators, primary screen, counter-screen for procaspase-3 activator project, biochemical, absorbance, HTS, human. recombinant procaspase-7, Ac-DEVD-pNA absorbance 405 nm; D23A/D198A/D206A triple mutant, cannot self-cleave; scale: DMSO 0, 5 µM enzyme 100. 0.093% of 330,000 active. Caspase-7 (Homo sapiens), P55210. activation, % at 8.5 µM;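 active = percent activation above the screen-wide mean plus 3 SD, cut at about 25% in these data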
# Target sequence (P55210 whole entry D23A/D198A/D206A): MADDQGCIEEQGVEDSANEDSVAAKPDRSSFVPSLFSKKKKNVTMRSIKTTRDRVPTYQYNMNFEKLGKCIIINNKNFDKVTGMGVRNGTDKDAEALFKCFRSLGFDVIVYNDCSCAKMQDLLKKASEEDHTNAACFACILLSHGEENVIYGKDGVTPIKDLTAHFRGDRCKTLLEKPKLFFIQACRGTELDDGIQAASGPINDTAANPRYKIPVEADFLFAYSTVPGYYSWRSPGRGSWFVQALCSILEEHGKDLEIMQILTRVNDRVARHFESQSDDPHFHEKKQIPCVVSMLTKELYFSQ
#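 Assay system: Uncleavable procaspase-7 mutant enzyme; Input: 2 µM procaspase-7 mutant as dispensed; Also added: DEVD-pNA substrate; Medium: Zinc-free HEPES pH 7.4 with 300 mM NaCl, 0.01% Triton X-100; Timing: 1 h compound preincubation, 2 h substrate cleavage, 25 °C; Measured by: Epi-absorbance of released pNA at 405 nm, two timepoints.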
# LYPLA1 inh: LYPLA1 inhibitors, primary screen, counter-screen for PME1 inhibitor project, biochemical, fluorescence polarization, FP-Rh probe ABPP; recombinant LYPLA1; AID 2174, 2009; inhibition, % at 5.9 µM; 0.16% of 320,000 active;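 active = inhibition above the mean of all tested compounds plus 3 SD, set per campaign, cut at about 14% in these data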;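 note: inhibitors block serine hydrolase probe labeling of LYPLA1 so polarization falls; 0% = enzyme with DMSO and 100% = wells lacking LYPLA1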
# Target sequence (O75608 whole entry, looked up): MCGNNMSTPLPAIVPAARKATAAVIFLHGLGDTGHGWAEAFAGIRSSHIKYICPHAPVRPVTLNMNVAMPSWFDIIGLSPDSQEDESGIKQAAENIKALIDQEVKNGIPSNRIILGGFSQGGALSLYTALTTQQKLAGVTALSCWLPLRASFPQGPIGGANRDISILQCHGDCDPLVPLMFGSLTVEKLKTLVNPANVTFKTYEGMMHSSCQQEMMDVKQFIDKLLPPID
# procasp3 activ: activators of human procaspase-3 D3A mutant, primary screen, biochemical, absorbance, PC-3 D3A mutant, single concentration; Caspase-3 (Homo sapiens), P42574; recombinant procaspase-3 D3A, Ac-DEVD-pNA absorbance 405 nm; activation, % at 8.5 µM; 0.11% of 330,000 active; AID 463141, 2010;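 active = activation above the mean of all tested compounds plus 3 SD, cut at about 21% in these data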;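 note: 0% = DMSO alone and 100% = DMSO wells spiked with extra 5 µM PC-3 D3A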
#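 Evaluation: percent activation relative to control range; Material: Procaspase-3 D3A mutant, all three cleavage aspartates alanine; Compound: single dose, 8.5 µM nominal compound, 0.8% DMSO; Replication: one well per compound; Signal: absorbance at 405 nm, 0 and 120 min; Schedule: 1 h preincubation plus 2 h reaction at 25 °C.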
# LYPLA2 inh: LYPLA2 inhibitors, primary screen, counter-screen for PME1 inhibitor project, biochemical, fluorescence polarization, FP-Rh probe ABPP; inhibition, % at 5.9 µM; recombinant LYPLA2; Acyl-protein thioesterase 2 (Homo sapiens), O95372; AID 2177, 2009; 0.38% of 320,000 active;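 active = inhibition above the screen-wide mean plus 3 SD, limit set per campaign, cut at about 26% in these data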;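 note: 0% = LYPLA2 with DMSO and 100% = wells lacking LYPLA2 enzyme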
# PREPL inhibitor: PREPL enzyme inhibitors, primary screen, biochemical, fluorescence polarization; recombinant PREPL, fluorescence polarization activity-based probe; inhibition, % at 5.96 µM; 0.68% of 320,000 active; in the data active = inhibition above about 43%;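 note: 0% = enzyme with DMSO and 100% = wells lacking enzyme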
# LYPLA1 confirm: LYPLA1 inhibitors, retest, confirmation, counter-screen for PME1 inhibitor project, biochemical, fluorescence polarization, FP-Rh probe ABPP. 69% of 480 active. shares compounds with LYPLA1 inh. inhibition, % at 5.9 µM. recombinant LYPLA1. AID 2233, 2010;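 active = mean inhibition across replicates above the hit cutoff set in the primary screen, cut at about 15% in these data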;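 note: loss of FP-Rh probe labeling of LYPLA1 seen as lower polarization; 0% = LYPLA1 with DMSO and 100% = wells lacking LYPLA1 enzyme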
# * hit, by the source's call; / = no result shown; ! = a repeat was not active.
SMILES,proCasp7 act,LYPLA1 inh,procasp3 activ,LYPLA2 inh,PREPL inhibitor,LYPLA1 confirm
COc1ccc(CCNC(=O)CCS(=O)(=O)c2ccc3nc(C)sc3c2)cc1OC,-17.7,-3.0,-2.8,2.5,5.0,/
CC(Oc1ccc(S(=O)(=O)N2CCCC2)cc1[N+](=O)[O-])C(=O)NC(C)c1ccccc1 (stereo not drawn),2.9,1.6,4.5,3.5,0.7,/
CCOC(=O)C1CCN(C(=O)Cn2ncc3c([nH]c4ccccc43)c2=O)CC1,-6.1,-0.6,10.3,2.4,8.2,/
COc1cc(/C=N/N2CCN(Cc3ccc(Cl)cc3)CC2)cc(Br)c1O,-1.0,48.9*,-7.7,22.0,19.1,53.8*
CCOC(=O)C1CCCCN1S(=O)(=O)c1ccc2c(c1)CC(C)N2C(=O)C1CCC1 (stereo not drawn),6.3,15.3*,8.2,11.7,8.8,8.9
CC(=O)C[C@H](O)CC(=O)[C@@H]1OC(=O)CCCCC/C=C/Cc2ccccc21,4.7,/,-3.6,/,13.3,/
Cc1cccc(Oc2coc3cc(OC(=O)c4cccs4)ccc3c2=O)c1,3.8,3.3,-1.3,16.0,33.5,/
CCN(CC)C(=O)c1ccc(Oc2ccc([N+](=O)[O-])cc2Cl)cc1,0.4,2.3,0.7,6.8,17.6,/
CC1CC(C)CN(S(=O)(=O)c2ccc3c(c2)CC(C)N3C(=O)C2CC2)C1 (stereo not drawn),-12.2,28.7*,-7.7,1.0,11.1,31.1*
Cc1ccc(C)c(NC(=O)C(OC(=O)c2cnc(C)cn2)c2ccccc2)c1 (stereo not drawn),6.8,2.9,2.6,0.5,-4.9,/
COc1cccc2c1C(=O)c1c(O)c3c(c(O)c1C2=O)C[C@@](O)(C(=O)CO)C[C@@H]3O[C@H]1C[C@H](N)[C@@H](O)[C@H](C)O1,4.6,57.0*,3.2,40.9*,30.1,55.9*
COc1ccc(N)c2c1C(=O)c1ccccc1C2=O,0.5,20.2*,-7.5,14.7,19.7,14.2*
Cc1oc(-c2ccc(Cl)cc2)nc1CS(=O)CC(=O)NCCCN(C)C1CCCCC1 (stereo not drawn),9.2,4.1,4.9,12.2,57.3*,/
O=C(CCNc1ccc(Cc2ccncc2)cc1)c1cccc([N+](=O)[O-])c1,-39.2,18.3*,-21.6,20.4,18.7,35.6*
CCOC(=O)c1sc2nc(CC(=O)OC)nc(N3CCN(c4ccc(OC)cc4)CC3)c2c1C,-3.2,-0.8,-5.6,-6.2,48.1*,/
CC(C)CNC(=O)c1cccc(NC(=O)c2ccc3c(c2)C(=O)N(C)C3=O)c1,8.0,25.8*,3.3,14.6,-11.1,26.8*
O=C(NCCCN1CCCC1=O)c1ccc(NS(=O)(=O)c2ccccc2)cc1,1.0,2.1,-2.0,3.9,1.3,/
O=C(NCC(=O)N1CCN(C/C=C/c2ccccc2)CC1)c1ccc(Br)cc1,-1.7,/,9.6,/,19.6,/
Cc1cc(O)ccc1N/C=C1\CCCC1=O,-17.1,19.5*,-10.8,14.6,33.0,3.1
CCN(CC)CCN(C(=O)c1ccc(S(=O)(=O)N(C)C2CCCCC2)cc1)c1nc2c(C)cccc2s1,-3.7,-5.7,6.2,1.1,4.1,/
CC1CCN(C(=O)C2CCN(S(=O)(=O)c3cccs3)CC2)CC1,1.1,1.3,-5.0,1.8,9.8,/
COc1ccc(N2CCN(C(CNC(=O)C(C)C)c3ccc4c(c3)OCO4)CC2)cc1 (stereo not drawn),-8.7,2.0,9.2,4.7,15.2,/
Cc1cc(C(=O)N2CCCC(N3CCN(c4cccc(C(F)(F)F)c4)CC3)C2)nn1C (stereo not drawn),-1.9,5.4,2.8,13.2,8.4,/
COc1ccccc1/C=C/C=N\N1CCN(Cc2ccccc2Cl)CC1,-6.3,2.6,-9.6,10.1,17.4,/
CC(=O)Nc1ccc(N/C=C2/CCCC2=O)cc1,0.8,0.6,-8.4,5.7,5.3,/
SMILES,proCasp7 act,LYPLA1 inh,procasp3 activ,LYPLA2 inh,PREPL inhibitor,LYPLA1 confirm
O=c1ccc(-c2ccccc2)nn1Cc1ccccc1,3.6,4.1,-12.6,7.8,-8.1,/
Cc1cc(C)n2nc(SCc3cc(=O)oc4ccc5ccccc5c34)nc2n1,5.9,-0.9,0.6,-3.8,46.9*,/
CC(C)(C)C(=O)N1CCN(S(=O)(=O)c2ccc3c(c2)OCCCO3)CC1,1.9,-1.9,-4.7,2.1,0.8,/
CC1CC(C)CN(S(=O)(=O)c2ccc3c(c2)CC(C)N3C(=O)C2CCC2)C1 (stereo not drawn),3.3,54.5*,-3.2,14.0,1.4,54.2*
C#CCOCCOCCOCCNc1nc(N2CCN(C(=O)CCCCCCCCCCNC(=O)[C@H]([C@@H](C)CC)n3cc(CCCCN=C(N)N)nn3)CC2)nc(N2CCN(C(=O)CCCCCCCCCCNC(=O)[C@H](CCCCN)n3cc(C[C@@H](C)CC)nn3)CC2)n1,6.0,-6.6,-8.2,20.2,57.5*,/
CCOc1cc(/C=C(/C#N)c2nc3ccccc3[nH]2)ccc1OCc1ccc(C(=O)O)o1,-2.0,-3.8,2.6,-7.9,59.5*,/
O=C1c2cccc3c(N4CCCCC4)ccc(c23)C(=O)N1c1cccc(O)c1,-9.3,-21.7,-8.3,-28.3,-1.4,/
CCOc1ccc(S(=O)(=O)NCCC(=O)NC(C)CCc2ccccc2)cc1 (stereo not drawn),1.2,-5.1,-5.6,-4.7,-10.0,/
Cc1ccc(-n2c(O)c(C=Nc3ccccc3-c3n[nH]c(=S)[nH]c3=O)c3ccccc3c2=O)c(C)c1,-12.4,14.8*,3.2,-3.9,9.1,15.1*
O=C(CN1CCN(c2ccccc2)CC1)Nc1ccc(-n2cnnn2)cc1,7.4,1.2,3.9,4.0,0.0,/
COC(=O)c1sc(N/N=C/c2ccc(C(C)C)cc2)nc1C,-13.5,-8.2,-24.2,0.1,21.6,/
C[C@H]1CN([C@@H](C)CO)C(=O)Cc2cc(NS(=O)(=O)c3cn(C)cn3)ccc2O[C@@H]1CN(C)C(=O)Nc1ccc(F)cc1,3.1,/,6.1,/,8.7,/
C=C[C@]1(C)C[C@@H](OC(=O)CSCCN(CC)CC)[C@]2(C)C(C)CC[C@]3(CCC(=O)[C@H]32)[C@@H](C)[C@@H]1O (stereo partly drawn),8.6,14.8*!,6.2,0.5,29.7,3.3
CNc1ccc(/C=C(\CCC(=O)O)c2nc3ccccc3s2)cc1[N+](=O)[O-],-3.2,16.4*,-5.0,11.1,24.1,21.7*
CCCc1ccc2oc(C(=O)N(C)Cc3nccs3)c(C)c2c1,4.0,4.2,1.6,6.7,15.5,/
C[C@H]1COC2=C1C(=O)C(=O)c1c2ccc2c1CCCC2(C)C,-8.7,4.6,7.2,48.0*,20.5,/
O=C(O)CCCCCCCCCCCc1ccccc1,-0.8,18.4*,7.5,25.7,4.5,27.5*
COc1ccc(-c2[nH]c3ccccc3c2SCCN)cc1,0.9,-0.9,-2.8,-2.1,55.4*,/

# Screening results (PubChem)
